Experimental findings from ChEMBL document CHEMBL2390835, “Synthesis and antimalarial testing of neocryptolepine analogues: addition of ester function in SAR study of 2,11-disubstituted indolo[2,3-b]quinolines” (Eur J Med Chem, 2013) are described below.

Series [1] can be described thus: Selectivity index, ratio of IC50 for rat L6 cells to IC50 for chloroquine-sensitive erythrocytic stage of Plasmodium falciparum NF54. The format is toxicity, cell-based. Conditions: read-out: Ratio IC50. Summed up: (§1)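 IC50 in rat L6 skeletal myoblasts divided by the antiplasmodial IC50 for the named strain. L6 cells were seeded at 4000 per well in RPMI 1640 with L-glutamine and 10% FBS and exposed to eleven 3-fold dilutions from 100 to 0.002 µg/mL for 70 h. Alamar Blue was then added for 2 h and fluorescence read at ex 536 / em 588 nm. IC50 by linear regression of the sigmoidal curves.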

Series [2] in a line: Selectivity index, ratio of IC50 for rat L6 cells to IC50 for chloroquine-resistant erythrocytic stage of Plasmodium falciparum K1. Type of series: toxicity, cell-based. The settings on record: read-out: Ratio IC50. Summed up: as §1
Series [3] has as its system Plasmodium falciparum. As to the kind of experiment: Antimalarial activity against chloroquine-resistant erythrocytic stage of Plasmodium falciparum K1 infected in human red blood cells assessed as growth inhibition after 48 hrs by [3H]-hypoxanthine incorporation assay. Type of series: functional, organism-based. The method, boiled down:
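Erythrocytic P. falciparum in RPMI 1640 without hypoxanthine, with HEPES, NaHCO3, neomycin, Albumax, and human A+ red cells at 2.5% haematocrit and 0.3% parasitaemia. Compounds from a 10 mg/mL DMSO stock, eleven 3-fold dilutions from 100 to 0.002 µg/mL. Incubated 48 h at 37 °C (4% CO2, 3% O2), then 3H-hypoxanthine added for 24 h more. Cells harvested and counted by scintillation. IC50 by linear regression of the sigmoidal curves, mean of two independent assays.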

In series [4] the test system is L6. As to the kind of experiment: Cytotoxicity against rat L6 cells assessed as growth inhibition after 70 hrs by Alamar blue staining-based inverted microscopic analysis. Type of series: cell-based. Conditions: L6, 70 h. Summed up:
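L6 rat skeletal myoblasts, 4000 cells/well in RPMI 1640 with 1% L-glutamine (200 mM) and 10% FBS. Eleven 3-fold dilutions spanning 100 to 0.002 µg/mL. After 70 h, Alamar Blue added for 2 h more. Fluorescence read at ex 536/em 588 nm. IC50 from sigmoidal dose–inhibition curves by linear regression.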

Series [5] has as its system Plasmodium falciparum. The series can be described thus: Resistance index, ratio of IC50 for chloroquine-resistant erythrocytic stage of Plasmodium falciparum K1 to IC50 for chloroquine-sensitive erythrocytic stage of Plasmodium falciparum NF54. The format is functional.
Series [6] relates to Plasmodium falciparum. As to the kind of experiment: Antimalarial activity against chloroquine-sensitive erythrocytic stage of Plasmodium falciparum NF54 infected in human red blood cells assessed as growth inhibition after 72 hrs by [3H]-hypoxanthine incorporation assay.
Series [7] is described as follows: Inhibition of beta-haematin formation after 5 to 6 hrs by UV-vis spectamax plate reader analysis. The format is functional. The method, boiled down:
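Detergent-mediated assay: compounds from DMSO stocks (20, 2, 0.4 mM) in duplicate, 0–1000 µM final. Added water and NP-40, then haematin at 100 µM final in 0.5 M acetate buffer pH 4.8. Incubated at 37 °C for 5–6 h. Pyridine added to 5% v/v final in HEPES pH 7.4 with acetone. Haem–pyridine absorbance read (405 nm). IC50 from sigmoidal fits.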

Series [8] in a line: Solubility of the compound in water. Type of series: physicochemical. Conditions: buffer.
The subject of series [9] is Plasmodium berghei. The series can be described thus: Antimalarial activity against Plasmodium berghei infected in Swiss mouse assessed as reduction in parasitaemia at 20 mg/kg, ip administered for 4 days measured on day 7 by FACS analysis relative to control. The format is functional. Also noted: scale not given: the % may be the effect or the level left. Conditions: route intraperitoneal. Summed up:
(§2)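 Intraperitoneal dosing at 20 mg/kg daily for four consecutive days. Parasitaemia read on day 4 and day 7. Activity is the difference between mean percent parasitaemia of the control group (n = 5 mice) and the treated group, expressed as a percent of control.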
(A flow cytometer gives signals particle by particle.)

Series [10] deals with Plasmodium berghei. As to the kind of experiment: Antimalarial activity against Plasmodium berghei infected in Swiss mouse assessed as reduction in parasitaemia at 20 mg/kg, ip administered for 4 days measured on day 4 post last dose by FACS analysis relative to control. Type of series: functional. Also noted: scale not given: the % may be the effect or the level left. The settings on record: route intraperitoneal. The method, boiled down:
as §2

On to `Cn1c2nc3ccccc3c-2c(NCCCN)c2ccccc21`, for which, in [1], the selectivity ratio amounted to 3.5.
One may read the IC50 as the concentration that inhibits the measured activity by half. Consider `COC(=O)c1ccc2c(c1)c(NCCCNC(=O)Nc1ccccc1)c1c3cc(Br)ccc3nc-1n2C`, for which the selectivity ratio was 56.9 in series [2] and 157 in series [1]. Also, the IC50 was 19.7 nM in series [3], 1120 nM in series [4], 7.15 nM in series [6] and 10100 nM in series [7]. Besides, the “Ratio IC50” value in series [5] is reported as 2.75.
`Cn1c2nc3ccc(Br)cc3c-2c(NCCCNC(=O)Nc2ccccc2)c2cc(Cl)ccc21`: the selectivity ratio in [2] amounted to 24.3; in series [1], 73. The half-inhibitory concentration (IC50) was determined as 16.8 nM in series [3], 408 nM in [4], 5.59 nM in series [6] and 17800 nM in [7]. Moreover, the “Ratio IC50” value in series [5] worked out at 3.
As for `COC(=O)c1ccc2nc3n(C)c4ccc(Br)cc4c(NCCCN)c-3c2c1`, the selectivity ratio in series [1] is 361. Further, the half-maximal inhibitory concentration (IC50) in series [4] amounted to 819 nM; in series [6] it was 2.27 nM; in series [7] it was 11500 nM.
`COC(=O)c1ccc2c(c1)c(NCCCN)c1c3cc(Br)ccc3nc-1n2C`: the figures for the selectivity ratio in [2] and in series [1] were 66 and 232, respectively. In addition, the half-inhibitory concentration (IC50) in series [3] was 15.9 nM; in [4], 1050 nM; in [6], 4.54 nM; in series [7] it was 10200 nM. The “Ratio IC50” value in series [5] was found to be 3.5.
Regarding `Cn1c2nc3ccc(Br)cc3c-2c(NCCCN)c2cc(Cl)ccc21`, the selectivity ratio in series [2] is 20.9; in [1], 186. Also, the IC50 came out at 19.2 nM in series [3], 401 nM in series [4], 2.16 nM in [6] and 30100 nM in [7]. The “Ratio IC50” value in series [5] is reported as 8.89.
As for `Cn1c2nc3ccc(C(=O)O)cc3c-2c(NCCCN)c2ccccc21`, the solubility entry in [8] is recorded as “soluble”. In [1], the selectivity ratio is 66.8. The results for the IC50 in series [4] and in [6] were 113000 nM and 1690 nM, respectively.
`CN(C)CCNc1c2c3cc(C(=O)O)ccc3nc-2n(C)c2ccccc12`: the solubility entry in [8] is given as “soluble”. Moreover, the selectivity ratio in series [1] came to 7.84. Besides, the IC50 in series [4] is 20000 nM; in series [6], 2550 nM.
For `CN(C)CCCNc1c2c3cc(C(=O)O)ccc3nc-2n(C)c2ccccc12`, in that order: “soluble”, 30.6, 66200 nM and 2160 nM.
With `COC(=O)c1ccc2c(c1)c(NCCCNC(=O)Nc1ccccc1)c1c3ccccc3nc-1n2C`, the selectivity ratio is 13.4 in series [2] and 181 in series [1]. The IC50 in [3] is 56.1 nM; in [4], 754 nM; in series [6], 4.16 nM; in [7], 23000 nM. The “Ratio IC50” value in [5] amounted to 13.5.
Consider `COC(=O)c1ccc2c(c1)c(NCCCNC(=S)Nc1ccccc1)c1c3ccccc3nc-1n2C`, for which the selectivity ratio in [2] amounted to 36.1; in series [1], 321. The IC50 in [3] was 16.1 nM; in [4], 581 nM; in series [6] it was 1.81 nM; in [7], 15700 nM. In [5], the “Ratio IC50” value is reported as 8.89.
As to `COC(=O)c1ccc2nc3n(C)c4ccccc4c(NCCCNC(=O)Nc4ccccc4)c-3c2c1`, the selectivity ratio was found to be 37.7 in [2] and 178 in series [1]. Besides, the IC50 in [3] worked out at 68.4 nM; in [4], 2580 nM; in series [6], 14.5 nM; in [7], 12800 nM. For the same compound, in [5], the “Ratio IC50” value worked out at 4.71.
Consider `COC(=O)c1ccc2nc3n(C)c4ccccc4c(NCCCNC(=S)Nc4ccccc4)c-3c2c1`, for which the selectivity ratio in series [2] worked out at 43.8; in series [1], 467. Further, the half-inhibitory concentration (IC50) in series [3] was 64.4 nM; in series [4], 2820 nM; in series [6] it was 6.03 nM; in [7], 10800 nM. Moreover, the “Ratio IC50” value in [5] was 10.7.
Regarding `COC(=O)c1ccc2nc3n(C)c4ccc(C(=O)OC)cc4c(NCCCNC(=O)Nc4ccccc4)c-3c2c1`, the values for the selectivity ratio in [2] and in [1] were 650 and 1590, respectively. In addition, the IC50 is 40.8 nM in series [3], 26500 nM in series [4], 16.7 nM in series [6] and 4600 nM in series [7]. Further, the “Ratio IC50” value in series [5] came out at 2.44.
As for `COC(=O)c1ccc2nc3n(C)c4ccc(C(=O)OC)cc4c(NCCCNC(=S)Nc4ccccc4)c-3c2c1`, the selectivity ratio in series [2] was 12.4; in [1] it was 43.5. Further, the half-inhibitory concentration (IC50) in series [3] was 50.4 nM; in [4], 627 nM; in series [6] it was 14.4 nM; in [7], 7500 nM. Moreover, the “Ratio IC50” value in [5] worked out at 3.5.
As for `COC(=O)c1ccc2nc3n(C)c4ccc(Cl)cc4c(NCCCNC(=O)Nc4ccccc4)c-3c2c1`, the selectivity ratio in series [2] stood at 143; in series [1], 246. For the same compound, the IC50 in [3] was found to be 23.3 nM; in series [4], 3340 nM; in series [6], 13.6 nM; in [7] it was 14900 nM. In series [5], the “Ratio IC50” value is given as 1.71.
As to `COC(=O)c1ccc2nc3n(C)c4ccc(Br)cc4c(NCCCNC(=O)Nc4ccccc4)c-3c2c1`, the selectivity ratio in series [1] was determined as 837. Further, the concentration for half-maximal inhibition (IC50) was found to be 6740 nM in series [4], 8.05 nM in series [6] and 16000 nM in series [7].
Consider `COC(=O)c1ccc2nc3n(C)c4ccccc4c(N4CCCN(C)CC4)c-3c2c1`, for which the selectivity ratio in series [1] worked out at 8.25. In addition, the results for the IC50 in [4], in [6] and in series [7] were 6190 nM, 750 nM and 106000 nM, respectively.
Taken in the same sequence, the figures for `COC(=O)c1ccc2nc3n(C)c4ccccc4c(N4CCOCC4)c-3c2c1` were 2.15, 3810 nM, 1770 nM and 55500 nM.
Regarding `COC(=O)c1ccc2c(c1)c(NCCCN)c1c3ccccc3nc-1n2C`, the Activity in series [9] is on record as 72.5%; in series [10], 33.4%. The figures for the selectivity ratio in series [2] and in series [1] were 15.2 and 40.7, respectively. Besides, the 50% inhibitory concentration (IC50) in [3] is 22.1 nM; in series [4], 337 nM; in series [6], 8.28 nM; in [7], 104000 nM. Further, the “Ratio IC50” value in series [5] is 2.67.
Turning to `COC(=O)c1ccc2nc3n(C)c4ccc(C(=O)OC)cc4c(NCCCN)c-3c2c1`, the selectivity ratio was 117 in series [2] and 146 in [1]. The IC50 was 11.9 nM in series [3], 1390 nM in [4], 9.52 nM in series [6] and 13000 nM in series [7]. In series [5], the “Ratio IC50” value worked out at 1.25.
As for `COC(=O)c1ccc2nc3n(C)c4ccc(Cl)cc4c(NCCCN)c-3c2c1`, the selectivity ratio in series [2] was 21.1; in series [1], 56.4. Moreover, the IC50 in series [3] came to 20.2 nM; in series [4] it was 427 nM; in series [6], 7.57 nM; in series [7], 25400 nM. Further, the “Ratio IC50” value in [5] stood at 2.67.
`COC(=O)c1ccc2nc3n(C)c4ccccc4c(NCCCCN)c-3c2c1`: in series [1], the selectivity ratio was 7.81. The IC50 came to 436 nM in series [4] and 55.8 nM in series [6].
In the case of `COC(=O)c1ccc2nc3n(C)c4ccccc4c(NCCN(C)C)c-3c2c1`, the selectivity ratio in series [1] is 7.41. For the same compound, the IC50 stood at 315 nM in [4], 42.5 nM in series [6] and 51500 nM in series [7].
Consider `COC(=O)c1ccc2nc3n(C)c4ccccc4c(NCCCN(C)C)c-3c2c1`, for which the selectivity ratio in series [1] is 8.05. The results for the IC50 in series [4], in series [6] and in series [7] were 268 nM, 33.3 nM and 62500 nM, respectively.
In the case of `COC(=O)c1ccc2nc3n(C)c4ccccc4c(NCCCO)c-3c2c1`, the half-inhibitory concentration (IC50) in series [4] came out at 639 nM; in series [6], 278 nM; in series [7], 123000 nM.
`CCN(CC)CCCC(C)Nc1ccnc2cc(Cl)ccc12` (configuration not stated) [CHLOROQUINE] yielded an IC50 in [7] of 18400 nM.
In the case of `Cn1c2nc3ccccc3c-2cc2ccccc21` [NEOCRYPTOLEPINE], the selectivity ratio is 1.88 in series [2] and 2 in [1]. In addition, the “Ratio IC50” value in [5] turned out to be 1.07.
